Data on 3 molecules can be found in ChEMBL document CHEMBL1130166, “Synthesis and pharmacological characterization of 3-[2-((3aR,9bR)-cis-6-methoxy-2,3,3a,4,5,9b-hexahydro-1H-benz[e] isoindol-2-yl)ethyl]pyrido-[3',4':4,5]thieno[3,2-d]pyrimidine-2,4 (1H,3H)-dione (A-131701): a uroselective alpha 1A adrenoceptor antagonist for the symptomatic treatment of benign …” (J Med Chem, 1997).

Assay [1] deals with T1, 5-hydroxytryptamine receptor 1F (Rattus norvegicus, UniProt P30940).
T1 sequence (P30940 whole entry): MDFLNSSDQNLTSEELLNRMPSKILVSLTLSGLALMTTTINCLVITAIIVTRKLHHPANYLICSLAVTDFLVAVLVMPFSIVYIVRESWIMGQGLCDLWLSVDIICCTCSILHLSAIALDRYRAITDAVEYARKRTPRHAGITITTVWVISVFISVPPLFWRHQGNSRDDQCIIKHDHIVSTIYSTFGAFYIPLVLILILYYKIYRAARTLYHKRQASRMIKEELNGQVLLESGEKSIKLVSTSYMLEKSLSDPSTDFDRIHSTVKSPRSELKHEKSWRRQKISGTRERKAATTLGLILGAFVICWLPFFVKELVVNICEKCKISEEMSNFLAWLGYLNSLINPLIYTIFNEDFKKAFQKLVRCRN
Briefly: Binding affinity against 5-hydroxytryptamine 1 receptor using [3H]5-HT as radioligand.

The target of assay [2] is 5-hydroxytryptamine receptor 2A (Bos taurus, UniProt Q75Z89). Briefly: Binding affinity against 5-hydroxytryptamine 2 receptor using [3H]ketanserin as radioligand.
Chain of 5-hydroxytryptamine receptor 2A (Q75Z89 whole entry): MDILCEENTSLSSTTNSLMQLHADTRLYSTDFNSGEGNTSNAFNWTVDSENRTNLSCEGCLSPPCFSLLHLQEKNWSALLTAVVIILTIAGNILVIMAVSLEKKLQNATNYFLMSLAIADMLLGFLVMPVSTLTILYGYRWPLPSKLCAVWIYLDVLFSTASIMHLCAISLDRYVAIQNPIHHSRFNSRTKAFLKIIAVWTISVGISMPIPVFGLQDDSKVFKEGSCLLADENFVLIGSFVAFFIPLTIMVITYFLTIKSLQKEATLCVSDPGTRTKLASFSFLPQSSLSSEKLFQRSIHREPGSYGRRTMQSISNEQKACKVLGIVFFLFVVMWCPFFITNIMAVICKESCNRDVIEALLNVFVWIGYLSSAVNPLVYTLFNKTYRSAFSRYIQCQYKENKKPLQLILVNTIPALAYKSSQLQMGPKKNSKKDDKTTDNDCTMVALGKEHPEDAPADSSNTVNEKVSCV
Assay [3] concerns the target T2, Alpha-1D adrenergic receptor (Rattus norvegicus, UniProt P23944).
T2 sequence (P23944 whole entry): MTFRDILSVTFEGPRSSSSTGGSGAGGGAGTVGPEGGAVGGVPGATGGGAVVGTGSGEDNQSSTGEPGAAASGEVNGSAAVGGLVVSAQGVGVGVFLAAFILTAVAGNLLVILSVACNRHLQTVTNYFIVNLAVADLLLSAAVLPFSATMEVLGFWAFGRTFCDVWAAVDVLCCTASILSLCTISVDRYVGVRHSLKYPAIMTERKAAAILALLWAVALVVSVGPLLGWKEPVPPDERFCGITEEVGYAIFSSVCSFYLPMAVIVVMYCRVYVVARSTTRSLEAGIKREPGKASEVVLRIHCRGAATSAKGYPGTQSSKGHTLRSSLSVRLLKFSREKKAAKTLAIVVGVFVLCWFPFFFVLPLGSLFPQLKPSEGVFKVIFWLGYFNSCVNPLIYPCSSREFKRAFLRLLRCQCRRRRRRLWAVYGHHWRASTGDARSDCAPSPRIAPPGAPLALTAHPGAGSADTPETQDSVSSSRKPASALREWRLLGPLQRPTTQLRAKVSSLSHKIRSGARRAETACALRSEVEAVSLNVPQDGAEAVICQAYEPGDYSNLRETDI
Briefly: In vitro antagonism against Alpha-1D adrenergic receptor using phenylephrine (PE) challenge in rat aorta. It counts as functional, tissue-based. The note with it: read-out: pA2 (converted). The gist of the method: (§1)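 Agonist concentration-response curves were run on the isolated tissue, then repeated in the presence of increasing concentrations of antagonist. pA2 was obtained by Schild analysis.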

For assay [4], the target named is T3, Alpha-1B adrenergic receptor (Rattus norvegicus, UniProt P15823).
T3 sequence (P15823 whole entry): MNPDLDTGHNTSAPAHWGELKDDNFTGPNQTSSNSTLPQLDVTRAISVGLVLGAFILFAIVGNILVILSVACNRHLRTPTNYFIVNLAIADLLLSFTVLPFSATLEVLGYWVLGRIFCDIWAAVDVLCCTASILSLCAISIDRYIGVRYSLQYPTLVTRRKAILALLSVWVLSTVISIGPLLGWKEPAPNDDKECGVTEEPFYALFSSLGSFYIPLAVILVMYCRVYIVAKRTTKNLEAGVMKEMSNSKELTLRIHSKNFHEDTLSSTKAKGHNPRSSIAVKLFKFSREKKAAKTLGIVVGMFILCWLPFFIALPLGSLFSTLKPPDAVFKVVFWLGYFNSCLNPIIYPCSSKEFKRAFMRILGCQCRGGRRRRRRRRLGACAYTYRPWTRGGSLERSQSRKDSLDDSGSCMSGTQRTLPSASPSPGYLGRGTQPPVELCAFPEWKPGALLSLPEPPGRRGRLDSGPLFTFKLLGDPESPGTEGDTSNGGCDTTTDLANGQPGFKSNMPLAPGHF
Nature of the assay: In vitro antagonism against Alpha-1B adrenergic receptor using phenylephrine (PE) challenge in rat spleen. The format is functional, tissue-based. Conditions: read-out: pA2 (converted). The gist of the method: as §1

For assay [5], the target named is Beta-1 adrenergic receptor (Homo sapiens, UniProt P08588). Briefly: Binding affinity against Beta-1 adrenergic receptor using [3H]DHA as radioligand.
Chain of Beta-1 adrenergic receptor (P08588 whole entry): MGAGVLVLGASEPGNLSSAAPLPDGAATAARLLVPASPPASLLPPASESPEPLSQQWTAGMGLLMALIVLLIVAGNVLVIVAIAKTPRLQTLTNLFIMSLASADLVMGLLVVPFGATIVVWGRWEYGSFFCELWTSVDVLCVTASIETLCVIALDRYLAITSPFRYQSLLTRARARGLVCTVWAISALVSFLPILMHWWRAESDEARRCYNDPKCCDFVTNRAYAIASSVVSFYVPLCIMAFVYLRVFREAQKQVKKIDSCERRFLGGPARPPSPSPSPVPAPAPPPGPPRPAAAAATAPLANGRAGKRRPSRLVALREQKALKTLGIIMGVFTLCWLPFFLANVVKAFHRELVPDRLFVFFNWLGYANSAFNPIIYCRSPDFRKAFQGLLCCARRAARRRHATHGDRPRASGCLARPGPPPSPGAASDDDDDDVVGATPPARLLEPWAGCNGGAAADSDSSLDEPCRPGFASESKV
Assay [6] has as its target T4, Alpha-2A adrenergic receptor (Homo sapiens, UniProt P08913).
T4 sequence (P08913 whole entry): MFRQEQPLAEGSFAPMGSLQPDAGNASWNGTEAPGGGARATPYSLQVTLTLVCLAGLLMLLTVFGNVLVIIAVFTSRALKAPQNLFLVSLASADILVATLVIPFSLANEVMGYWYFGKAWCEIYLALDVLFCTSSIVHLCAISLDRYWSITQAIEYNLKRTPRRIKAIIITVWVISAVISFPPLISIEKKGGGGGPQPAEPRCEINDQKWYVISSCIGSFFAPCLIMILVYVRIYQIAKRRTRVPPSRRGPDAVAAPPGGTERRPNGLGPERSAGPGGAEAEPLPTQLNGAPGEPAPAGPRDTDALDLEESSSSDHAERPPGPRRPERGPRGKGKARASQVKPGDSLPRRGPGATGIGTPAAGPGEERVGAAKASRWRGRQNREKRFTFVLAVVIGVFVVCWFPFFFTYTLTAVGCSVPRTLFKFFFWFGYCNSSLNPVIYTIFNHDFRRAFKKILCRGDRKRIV
Nature of the assay: Binding affinity against human adrenergic receptor subtype Alpha-2A adrenergic receptor using [3H]rauwolscine as radioligand.

For assay [7], the target named is T5, Alpha-1B adrenergic receptor (Homo sapiens, UniProt P35368).
T5 sequence (P35368 whole entry): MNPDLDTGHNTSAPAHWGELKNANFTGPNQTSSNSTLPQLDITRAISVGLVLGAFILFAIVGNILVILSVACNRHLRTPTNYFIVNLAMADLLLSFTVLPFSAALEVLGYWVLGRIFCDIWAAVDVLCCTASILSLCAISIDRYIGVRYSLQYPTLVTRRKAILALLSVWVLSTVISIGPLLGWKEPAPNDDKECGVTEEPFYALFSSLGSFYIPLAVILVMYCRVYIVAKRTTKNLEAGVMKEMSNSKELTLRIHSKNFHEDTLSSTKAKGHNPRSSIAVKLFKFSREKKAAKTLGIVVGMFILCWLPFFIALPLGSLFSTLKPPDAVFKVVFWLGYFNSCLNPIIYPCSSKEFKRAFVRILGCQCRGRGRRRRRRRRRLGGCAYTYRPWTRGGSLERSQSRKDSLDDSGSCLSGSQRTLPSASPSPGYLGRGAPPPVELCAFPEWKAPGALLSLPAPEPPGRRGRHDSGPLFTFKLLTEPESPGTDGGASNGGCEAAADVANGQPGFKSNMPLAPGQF
Nature of the assay: Binding affinity against human adrenergic receptor subtype Alpha-1B adrenergic receptor using [3H]prazosin as radioligand.

Assay [8] addresses T6, Alpha-2C adrenergic receptor (Homo sapiens, UniProt P18825).
T6 sequence (P18825 whole entry): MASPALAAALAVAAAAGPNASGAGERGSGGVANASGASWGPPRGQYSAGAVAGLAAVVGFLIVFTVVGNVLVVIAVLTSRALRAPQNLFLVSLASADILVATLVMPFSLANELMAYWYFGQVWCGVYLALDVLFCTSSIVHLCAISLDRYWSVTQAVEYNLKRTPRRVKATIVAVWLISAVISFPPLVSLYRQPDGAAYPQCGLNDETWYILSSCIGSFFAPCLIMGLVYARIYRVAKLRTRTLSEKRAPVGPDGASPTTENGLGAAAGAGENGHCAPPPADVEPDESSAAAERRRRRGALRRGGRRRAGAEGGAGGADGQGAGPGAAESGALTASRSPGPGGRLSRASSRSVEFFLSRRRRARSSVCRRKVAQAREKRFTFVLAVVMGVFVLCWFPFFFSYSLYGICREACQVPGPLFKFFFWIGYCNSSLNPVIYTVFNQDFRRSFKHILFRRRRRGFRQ
Briefly: Binding affinity against human Alpha-2C adrenergic receptor using [3H]rauwolscine as radioligand.

Assay [9] deals with T7, Alpha-2B adrenergic receptor (Rattus norvegicus, UniProt P19328).
T7 sequence (P19328 whole entry): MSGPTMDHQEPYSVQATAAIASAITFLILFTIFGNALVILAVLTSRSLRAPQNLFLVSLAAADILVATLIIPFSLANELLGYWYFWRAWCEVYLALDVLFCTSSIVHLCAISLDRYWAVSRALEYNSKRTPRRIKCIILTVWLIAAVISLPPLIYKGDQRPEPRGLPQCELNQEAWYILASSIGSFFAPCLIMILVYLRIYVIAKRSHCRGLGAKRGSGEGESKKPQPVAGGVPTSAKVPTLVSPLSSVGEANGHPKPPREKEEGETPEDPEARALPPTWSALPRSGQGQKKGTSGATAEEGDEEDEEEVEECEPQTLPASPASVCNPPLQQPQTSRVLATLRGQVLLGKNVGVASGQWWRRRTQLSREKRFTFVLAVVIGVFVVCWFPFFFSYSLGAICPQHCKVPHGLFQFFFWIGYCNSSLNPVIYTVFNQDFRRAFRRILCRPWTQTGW
Briefly: Binding affinity against rat Alpha-2B adrenergic receptor using [3H]rauwolscine as radioligand.

The target of assay [10] is Beta-2 adrenergic receptor (Homo sapiens, UniProt P07550). Briefly: Binding affinity against adrenergic receptor subtype Beta-2 adrenergic receptor using [3H]DHA as radioligand.
Chain of Beta-2 adrenergic receptor (P07550 whole entry): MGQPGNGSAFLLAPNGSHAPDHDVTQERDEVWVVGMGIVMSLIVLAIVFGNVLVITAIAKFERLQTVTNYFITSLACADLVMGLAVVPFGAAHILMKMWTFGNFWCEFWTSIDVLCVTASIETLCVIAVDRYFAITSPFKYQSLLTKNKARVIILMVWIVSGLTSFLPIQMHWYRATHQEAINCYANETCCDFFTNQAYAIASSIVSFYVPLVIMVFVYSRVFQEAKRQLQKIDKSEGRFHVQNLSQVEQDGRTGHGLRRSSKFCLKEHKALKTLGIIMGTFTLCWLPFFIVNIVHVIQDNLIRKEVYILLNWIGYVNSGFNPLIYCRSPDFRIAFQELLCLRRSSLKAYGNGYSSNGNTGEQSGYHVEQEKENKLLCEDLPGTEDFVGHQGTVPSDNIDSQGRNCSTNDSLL
Another assay concerns the target D(1A) dopamine receptor (Mus musculus, UniProt Q61616). Briefly: Binding affinity against Dopamine receptor D1 using [3H]SCH-23390 as radioligand.
For another assay, the target named is D(2) dopamine receptor (Homo sapiens, UniProt P14416). Nature of the assay: Binding affinity against Dopamine receptor D2 using [3H]spiroperidol as radioligand.
Chain of D(2) dopamine receptor (P14416 whole entry): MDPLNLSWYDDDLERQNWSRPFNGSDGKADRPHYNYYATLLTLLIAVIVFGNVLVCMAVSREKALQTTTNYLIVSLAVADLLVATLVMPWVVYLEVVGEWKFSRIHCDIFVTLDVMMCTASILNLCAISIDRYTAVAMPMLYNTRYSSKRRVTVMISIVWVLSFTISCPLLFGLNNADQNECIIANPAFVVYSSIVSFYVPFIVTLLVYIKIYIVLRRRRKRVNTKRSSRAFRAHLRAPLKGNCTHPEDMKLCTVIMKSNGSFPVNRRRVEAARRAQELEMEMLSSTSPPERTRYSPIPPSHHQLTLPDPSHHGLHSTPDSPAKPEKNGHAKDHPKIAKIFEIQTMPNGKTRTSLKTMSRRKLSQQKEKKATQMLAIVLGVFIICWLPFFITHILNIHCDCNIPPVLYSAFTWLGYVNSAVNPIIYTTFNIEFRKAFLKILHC
Assay [11] addresses T8, Alpha-1D adrenergic receptor (Homo sapiens, UniProt P25100).
T8 sequence (P25100 whole entry): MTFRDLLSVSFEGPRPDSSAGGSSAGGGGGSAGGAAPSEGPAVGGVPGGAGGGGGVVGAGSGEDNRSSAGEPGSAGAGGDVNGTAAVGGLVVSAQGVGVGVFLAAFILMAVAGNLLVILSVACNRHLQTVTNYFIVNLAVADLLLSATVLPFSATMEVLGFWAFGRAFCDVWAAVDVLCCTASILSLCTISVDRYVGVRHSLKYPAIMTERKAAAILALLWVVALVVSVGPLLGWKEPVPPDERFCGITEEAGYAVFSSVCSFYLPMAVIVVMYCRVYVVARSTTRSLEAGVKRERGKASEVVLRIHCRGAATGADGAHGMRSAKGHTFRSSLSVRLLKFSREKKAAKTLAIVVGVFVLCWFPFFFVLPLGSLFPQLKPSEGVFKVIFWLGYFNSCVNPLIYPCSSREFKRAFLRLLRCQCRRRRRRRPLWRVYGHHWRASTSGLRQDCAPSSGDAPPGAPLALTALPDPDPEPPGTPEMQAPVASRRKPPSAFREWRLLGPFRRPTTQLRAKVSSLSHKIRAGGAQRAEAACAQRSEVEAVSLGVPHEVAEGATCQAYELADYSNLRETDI
Nature of the assay: Binding affinity against human adrenergic receptor subtype Alpha-1D adrenergic receptor using [3H]prazosin as radioligand.

The test system of the next assay is Rattus norvegicus. Briefly: Compound was tested for selectivity in a challenge spontaneously hypertensive rat (SHR) model using an ascending iv dose paradigm.

Chain of D(1A) dopamine receptor (Q61616 whole entry): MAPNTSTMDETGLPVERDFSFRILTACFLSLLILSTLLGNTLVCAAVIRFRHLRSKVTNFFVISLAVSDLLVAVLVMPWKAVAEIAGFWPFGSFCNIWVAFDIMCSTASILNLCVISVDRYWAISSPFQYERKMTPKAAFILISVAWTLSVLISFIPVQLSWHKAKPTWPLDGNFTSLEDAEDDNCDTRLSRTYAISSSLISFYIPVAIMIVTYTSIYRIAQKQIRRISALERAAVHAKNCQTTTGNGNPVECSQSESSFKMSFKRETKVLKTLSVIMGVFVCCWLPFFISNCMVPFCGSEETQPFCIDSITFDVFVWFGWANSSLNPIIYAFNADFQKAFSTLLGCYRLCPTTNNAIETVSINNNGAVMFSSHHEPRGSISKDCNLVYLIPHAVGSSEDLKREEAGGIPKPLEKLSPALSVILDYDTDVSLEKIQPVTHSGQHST

For orientation: Ki means the equilibrium dissociation constant of an inhibitor or competing ligand from its target. Low values mean a stronger hold on the target, high ones a looser hold on the target. In the case of `COc1cccc2c1CC[C@H]1CN(CCn3c(=O)[nH]c4c(sc5cccnc54)c3=O)C[C@@H]21`, the Ki worked out at 3380 nM in assay [1]; 83 nM in assay [2]; 10600 nM in [5]; 94.9 nM in assay [6]; 6.95 nM in assay [7]; 16.6 nM in [8]. Further, the inhibition constant (Ki) worked out at 13.1 nM in [9]; 3870 nM in [10]; 717 nM on D(1A) dopamine receptor; 19.7 nM at D(2) dopamine receptor; 0.97 nM in [11]. The figures for the Kb in [3] and in assay [4] were 0.776 nM and 12.9 nM, respectively. In the assay on Rattus norvegicus, the pED50 is 5.33.

As for `CCOc1ccccc1OCCN[C@H](C)Cc1ccc(OC)c(S(N)(=O)=O)c1` [TAMSULOSIN], the Kb in [4] is 0.204 nM. The Ki came to 13.4 nM in assay [6]; 0.61 nM in [7]; 7.9 nM in assay [8]; 6.8 nM in assay [9]; 0.058 nM in assay [11]. The pED50 in the assay with Rattus norvegicus is recorded as 7.33.

As for `COc1cc2nc(N3CCN(C(=O)C4CCCO4)CC3)nc(N)c2cc1OC` (stereo not given) [TERAZOSIN], the Ki was determined as 1500 nM in [6], 7.7 nM in [9] and 0.85 nM in [11]. The molecule also displayed a pED50 in the assay with Rattus norvegicus of 6.64.
